mABHD4 FP: inhibitors of mouse ABHD4; inhibition, % at 8.92 µM; actives 0.54% (n = 370,000); AID 720543; Q8VD66; purified mABHD4, FP-Rh probe fluorescence polarization;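 active = inhibition exceeding the mean over every tested compound plus 3 SD, cut at about 30% in these data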
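system = mouse ABHD4 enzyme, wild type | medium = HEPES pH 7.0, NaCl, Pluronic buffer | also added = FP-Rh probe | incubation = Enzyme–compound pre-incubation 45 min, then probe 60 min, both 25 °C | technique = fluorescence polarization, excitation 525 nm, emission 598 nm, BODIPY TMR filters | controls = S159A mutant high control, sample median low control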
SIAE primary: inhibitors of human sialic acid acetylesterase SIAE; SIAE FP-Rh probe binding, fluorescence polarization; actives 0.69% (n = 370,000); Q9HAT2; inhibition, % at 9.66 µM;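 active = inhibition above a cutoff: mean of compounds within the control limits plus 3 SD of those, cut at about 17% in these data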
PRMT1 FP inh: inhibitors of human PRMT1 | Q99873 | recombinant PRMT1, activity-based probe fluorescence polarization | inhibition, % at 2.79 µM | actives 1.3% (n = 370,000) | AID 652257;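 active = inhibition above about 21% made by adding two undisclosed values, limit read from the data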
Target sequence (Q99873 whole entry, looked up): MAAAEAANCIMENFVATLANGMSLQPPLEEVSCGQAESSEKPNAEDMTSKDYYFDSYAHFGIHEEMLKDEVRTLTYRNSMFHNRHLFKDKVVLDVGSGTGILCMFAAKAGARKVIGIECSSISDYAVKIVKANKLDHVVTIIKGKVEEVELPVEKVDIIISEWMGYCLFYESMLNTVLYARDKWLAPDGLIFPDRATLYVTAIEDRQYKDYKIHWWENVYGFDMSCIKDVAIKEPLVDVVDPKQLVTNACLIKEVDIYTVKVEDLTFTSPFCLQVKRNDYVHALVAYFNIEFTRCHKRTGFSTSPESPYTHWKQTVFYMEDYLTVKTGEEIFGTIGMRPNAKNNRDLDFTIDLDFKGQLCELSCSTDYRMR
HTRA1 inhibitor: inhibitors of human serine peptidase HTRA1 | Q92743 | recombinant HTRA1, FP-rhodamine activity-based probe, fluorescence polarization | inhibition, % at 5.96 µM | actives 0.5% (n = 340,000) | AID 504803; in the data active = inhibition above about 36%
PAD4 inh: PAD4 (human) enzyme inhibition. Q9UM07. recombinant PAD4, RCA probe fluorescence polarization. inhibition, % at 6.36 µM. actives 0.41% (n = 330,000). AID 485272;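 active = percent inhibition above a cutoff equal to the mean of all tested compounds plus 3 SD, cut at about 15% in these data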
TCR-CD3 inh: inhibitors of human TCR-CD3 interaction; actives 0.37% (n = 360,000); TAMRA-labeled TCR probe fluorescence, biochemical; inhibition, % at 9.4 µM;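 also: recombinant mutant TCR 2C K166C tagged with TAMRA read by polarization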
BSA probe FL: BSA probe counter-screen for TCR-CD3 inhibitors | shares compounds with TCR-CD3 inh | TAMRA-labeled BSA probe fluorescence counterscreen | inhibition, % at 9.4 µM | actives 10% (n = 1,200) | AID 652035; in the data active = inhibition above about 23%
TCR-CD3 inh conf: TCR-CD3 interaction inhibition, confirmation | AID 652036 | TAMRA-labeled TCR probe fluorescence binding assay | actives 48% (n = 1,200) | inhibition, % at 9.4 µM | shares compounds with TCR-CD3 inh
Numbers stand for hits; n = inactive; x = no result shown. An excerpt weighted towards active compounds, which were near 2.9% of everything screened. Rule as the data show it, unless noted: active = inhibition above about 19%; inactive = the rest.

SMILES	mABHD4 FP	SIAE primary	PRMT1 FP inh	HTRA1 inhibitor	PAD4 inh	TCR-CD3 inh	BSA probe FL	TCR-CD3 inh conf
O=c1c2c(-c3ccccc3)csc2ncn1/N=C/c1cccc([N+](=O)[O-])c1O	n	n	n	n	n	29	n	31
N#CC1=C(N)C(C#N)(C#N)C(c2ccc[nH]2)C2CCCC=C12 (stereo not given)	n	n	n	n	n	21.1	n	n
Oc1ccc(-c2cn3c(n2)SCC3)cc1O	n	n	n	n	n	37.5	n	32.9
O=C1NC(=O)/C(=C/c2ccc(-c3cc(C(=O)O)ccc3Cl)o2)S1	n	n	n	n	n	n	x	x
COC(=O)[C@]12C[C@H](CC(=O)N3CCN(C(=O)c4ccco4)CC3)C(=O)N(CCC3=CCCCC3)C1=C[C@H](COCc1ccccc1)O[C@@H]2C	n	n	n	x	x	n	x	x
Nn1c(SCC(=O)Nc2cccc3ccccc23)nnc1-c1n[nH]c2c1CCC2	n	n	n	x	x	x	x	x
CC(C)C[C@H]1COc2cccc(N3CCSCC3)c2S(=O)(=O)N1C	n	n	n	x	x	x	x	x
Cc1c(C(=O)N2CCC(C)CC2)oc2ccc3c(c12)C(O)CC1(CCCCC1)O3 (stereo not given)	n	n	n	n	n	21	n	n
CN(C)S(=O)(=O)c1cccc(NC(=O)COC(=O)c2cc(-c3cccc(Br)c3)nc3ccccc23)c1	n	n	n	n	n	82.8	n	55.9
COc1ccc(/C=C/S(=O)(=O)NCC(C)C)c(CNC(=O)OC(C)(C)C)c1	n	n	n	x	x	x	x	x
COC(=O)[C@]12C[C@H](CC(=O)N3CCCCC3)C(=O)N(CCC3=CCCCC3)C1=C[C@H](C(C)C)O[C@@H]2C1CC1	n	n	n	x	x	x	x	x
O=C(CCN1C(=O)/C(=C/c2ccc(Cl)cc2)SC1=S)NCCCn1ccnc1	n	n	n	n	n	23.0	n	19.8
O=C(NC1CCCCC1)c1ccc(S(=O)(=O)N2CCCCC2)cc1	n	n	n	n	n	n	x	x
O=C(O)c1ccc(/C=N/O)cc1	n	n	n	n	n	19	n	n
Cn1c(SCC(=O)c2ccc(O)c(O)c2)nnc1-c1cccs1	n	n	n	n	n	23	n	n
C=CCOC(=O)C1=C(C)N=c2sc(=C3C(=O)N(CC(=O)O)c4ccccc43)c(=O)n2C1c1ccc(OC)cc1 (stereo not given)	n	n	n	x	x	x	x	x
COc1ccc(-c2cc3ccccc3n2CC(O)CN2CCC(C)CC2)cc1 (stereo not given)	n	n	n	n	n	n	x	x
COc1ccc(/C=N/Nc2cc(C)nc3ccc(Br)cc23)cc1	n	n	n	n	n	n	x	x
O=C(COC(=O)c1ccc([N+](=O)[O-])s1)Nc1ccc(F)cc1	n	n	n	n	n	n	x	x
CCc1ccc(N2CC(C(=O)OCc3nc4ccsc4c(=O)[nH]3)CC2=O)cc1 (stereo not given)	n	n	n	n	n	27.3	n	n
COc1ccc(O)c(/C=N/NC(=O)c2c(C)nnn2-c2nonc2N)c1	n	n	n	n	n	25.5	n	n
CCc1ccc(N2CC(C(=O)OCc3csc(CC(=O)Nc4ccccc4C)n3)CC2=O)cc1 (stereo not given)	n	n	n	n	n	n	x	x
O=C(Nc1ccc(N2C(=O)CC(c3ccccc3)C2=O)c(Cl)c1)c1ccccn1 (stereo not given)	n	n	n	x	x	x	x	x
O=C(CC1Sc2ncnn2C1=O)Nc1ccc(Cl)cc1 (stereo not given)	n	n	n	x	n	n	x	x
Cc1ccc(C(=O)c2c(C)oc3c2C(=O)C(=O)c2ccccc2-3)cc1	x	x	x	n	n	x	x	x
SMILES	mABHD4 FP	SIAE primary	PRMT1 FP inh	HTRA1 inhibitor	PAD4 inh	TCR-CD3 inh	BSA probe FL	TCR-CD3 inh conf
Cc1ccc(NC(=O)COC(=O)c2csc3c2CCC(C)C3)cc1S(=O)(=O)N1CCCCC1 (stereo not given)	n	n	n	n	n	18.9	n	n
Cc1cccc(-c2noc(CCCC(=O)N3CCOCC3)n2)c1	n	n	n	n	n	37.0	n	n
COC(=O)c1cc(NC(=O)c2ccccc2)c(=O)oc1C	n	n	n	n	n	n	x	x
COc1ccc2[nH]c3c(c2c1)CCN[C@]31C(=O)N(C)c2ccc(Br)cc21	n	n	n	x	x	x	x	x
Nc1c(N(Cc2ccccc2)C(=O)COc2ccc(F)cc2Cl)c(=O)[nH]c(=O)n1Cc1ccccc1	n	n	n	n	n	21.2	n	20.9
Cc1c(OC(C(=O)O)c2ccccc2)ccc2c1oc(=O)c1ccccc12 (stereo not given)	n	n	n	n	n	19.5	n	n
